# Assay outcomes as filed in PubChem.
# Runt-CBFb FRET = Runt domain-CBFb interaction inhibition; Q01196+Q13951; Cerulean-Runt/Venus-CBFb FRET ratio 530/480, 1 h; inhibition, % at 20 µM; actives 0.46% (n = 220,000); AID 1496;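 active = inhibition over about 50% at 20 µM in the single-dose screen, limit read from the data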
#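 test system = Cerulean-tagged RUNX1 Runt domain (FRET donor) fusion protein | reagent = Venus-CBFb binding partner, 100 nM | incubation = protein complex preformed 1 h, compound exposure 1 h, room temperature, dark | detection = FRET fluorescence | read-out basis = loss of energy transfer signal | controls = 5 µM unlabeled CBFb as full-inhibition high control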
# Hck-Nef inh = inhibitors of human Hck kinase activated by Nef; Recombinant Hck-YEEI plus Nef, Z-Lyte FRET kinase assay; inhibition, % at 20 µM; actives 0.68% (n = 220,000); AID 463187;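 active = Hck-Nef kinase inhibition above about 50%, limit read from the data; inactive = inhibition below that limit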
# Target sequence (P08631 whole entry, looked up): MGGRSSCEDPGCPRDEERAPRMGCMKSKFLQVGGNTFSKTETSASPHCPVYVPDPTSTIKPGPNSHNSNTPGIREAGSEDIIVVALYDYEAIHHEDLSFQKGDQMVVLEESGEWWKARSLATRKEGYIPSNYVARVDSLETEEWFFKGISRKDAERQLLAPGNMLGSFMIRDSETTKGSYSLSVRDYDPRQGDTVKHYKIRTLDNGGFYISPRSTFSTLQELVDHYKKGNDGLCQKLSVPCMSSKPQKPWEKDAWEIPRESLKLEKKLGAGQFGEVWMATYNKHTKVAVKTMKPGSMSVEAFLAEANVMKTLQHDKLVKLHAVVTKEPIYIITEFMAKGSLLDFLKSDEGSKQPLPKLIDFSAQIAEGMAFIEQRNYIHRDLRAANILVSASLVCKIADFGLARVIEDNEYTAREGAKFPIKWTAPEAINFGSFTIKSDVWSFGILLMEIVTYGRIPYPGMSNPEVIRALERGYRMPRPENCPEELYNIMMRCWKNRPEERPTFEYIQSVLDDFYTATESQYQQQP
# RanGTP-Impb inh = inhibitors of RanGTP-importin-beta interaction, primary screen, biochemical, FRET, CFP-Ran, YFP-importin-beta, homogeneous; actives 1.1% (n = 300,000); AID 2216; inhibition, % (test concentration not listed); cell-free CFP-Ran/YFP-importin-beta FRET ratio;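 active = more than half of the replicate wells show a fall in the fluorescence ratio signal beyond about 16%, limit read from the data, passing the limit was not always enough; inconclusive = exactly half of the replicate wells pass the set limit; inactive = fewer than half of replicates pass the limit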
# Runt-SMMHC FRET = inhibitors of human RUNX1 Runt domain binding to CBFb-SMMHC; Q01196+Q13951; Cerulean-Runt/Venus-CBFb-SMMHC FRET ratio 530/480, 1 h; inhibition, % at 20 µM; actives 0.74% (n = 220,000); AID 1434;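 active = mean inhibition across duplicate retests at 20 µM reaching about 50%, limit read from the data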;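 note: inhibitors lower the FRET ratio by blocking Runt binding to CBFb-SMMHC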
# Hits are given with their value; . = inactive; ? = inconclusive; / = not tested or not shown; + = active, no number. A selection: hits, their analogues and other compounds. The true share with any hit is near 1.7%.
SMILES,Runt-CBFb FRET,Hck-Nef inh,RanGTP-Impb inh,Runt-SMMHC FRET
Cc1cccn2c(=O)c(/C=C(\C#N)C(=O)NCc3ccco3)c(N3CCCCC3)nc12,65,.,.,60
COc1ccccc1-n1cnc2cc(NCc3cccs3)ccc21,.,.,?,.
Cc1ccc(C2C3=C(CC(C)(C)CC3=O)N(CCN3CCOCC3)C3=C2C(=O)CC(C)(C)C3)cc1,.,.,125,79
O=C(N/N=C/c1ccc(OC(=O)c2cccs2)cc1)c1ccccn1,/,/,.,/
Cc1cccc(N2CCN(C(=S)c3ccc([N+](=O)[O-])cc3)CC2)c1,.,.,.,.
O=C(CN1C(=O)c2ccccc2C1=O)Nc1ccc(Cl)cn1,.,.,.,.
Nc1c(Cl)ncnc1N/N=C/c1ccccn1,.,.,/,78
CCN(CC)C(=O)c1cc2c(=O)n3cccc(C)c3nc2n1C,.,.,.,.
Cc1ccc2nc(N3CCN(C(=O)CCCC(=O)O)CC3)nc(-c3ccccc3)c2c1,/,/,17,/
CCCC(=O)Nc1c2c(nc3ccccc13)N(c1ccccc1)CC2,.,.,.,.
O=C(CN1CCN(c2ccccc2)CC1)Nc1ccccc1C(F)(F)F,79.5,.,.,.
O=c1oc2c(CN3CCCCC3)c(O)ccc2cc1-c1nc2ccccc2[nH]1,.,/,/,57
O=C(CCCc1nc2ccccc2s1)NCc1ccc(F)cc1,.,.,.,.
CCC(=O)N1N=C(c2cccs2)CC1c1ccc(OC)cc1 (centres undefined),/,/,.,/
Cc1cc(C)c2c(=O)n(CC(=O)N3CCC(Cc4ccccc4)CC3)sc2n1,.,.,.,50
CC1(C)CC(=O)C2=C(C1)Nc1ccccc1NC2,.,.,.,87
CCOC(=O)c1c(NC(=O)CCS(=O)(=O)c2ccccc2)sc2c1CCN(C(C)C)C2,/,/,127,/
COC(=O)Cc1c(C)c2ccc(OCC(C)=O)c(C)c2oc1=O,.,.,.,.
CCN(CC)CCN(C(=O)c1ccc(Br)s1)c1nc2cc3c(cc2s1)OCCO3,.,.,.,.
O=c1cc(O)sc2ccccc12,.,.,16,.
CC1(C)Cc2c(sc3[nH]c(=S)n(Cc4ccco4)c(=O)c23)CO1,.,.,.,.
CCn1c(SCC(=O)c2ccccc2)nc2sc3c(c2c1=O)CCN(C)C3,.,.,.,85
Cc1ccc2nc3c(cc(C(=O)NC4CCCCC4)c(=N)n3C3CCCCC3)c(=O)n2c1,/,/,182.0,/
CCOC(=O)C(C)Sc1nc2c(c(-c3cccs3)c1C#N)CCC2 (centres undefined),.,.,109,.
CCc1cc[n+](-c2nc3ccccc3nc2[N-]S(=O)(=O)c2ccc(Br)s2)cc1,.,.,41,69
SMILES,Runt-CBFb FRET,Hck-Nef inh,RanGTP-Impb inh,Runt-SMMHC FRET
O=C(CSc1cc(Cl)ccc1Cl)NC1CCCC1,/,/,.,/
CC1C/C(=C/c2ccco2)C(=O)/C(=C/c2ccco2)C1 (centres undefined),.,67,.,.
CCN(CC)CCSc1nnc2c3cc(C)ccc3n(Cc3ccccc3)c2n1,.,.,.,.
Cc1ccc(CN2C(=O)N/C(=C/c3ccc(-c4ccc(C(=O)O)cc4)o3)C2=O)cc1,126,89,?,80
COc1ccc(C2(O)CCN(CC(=O)Nc3nc(-c4ccccc4)cs3)CC2)cc1,.,.,.,.
COc1ccc(/C(O)=C/c2nc3ccccc3n(-c3ccccc3)c2=O)cc1,.,.,47,.
Cc1ccc(CN2CCN(C(=O)CCN3C(=O)c4ccccc4C3=O)CC2)cc1,108,.,.,.
O=Cc1c(N2CCN(CCO)CC2)nc2ccccn2c1=O,/,/,79,/
Cc1ccccc1NC(=S)NC1(C)CCS(=O)(=O)C1 (centres undefined),.,.,.,.
Cc1sc(NC(=S)NC(=O)c2ccccc2)c(C#N)c1C,/,.,.,/
Cc1cc(C(=O)O)ccc1-c1ccc(/C=C2\NC(=O)N(Cc3ccc(F)cc3)C2=O)o1,116,.,65,80
CN1CCc2c(sc(NC(=O)CS(=O)(=O)c3ccccc3)c2C(N)=O)C1,/,/,139,/
COc1cc(C(=O)Nc2sc3c(c2C#N)CCN(C(C)=O)C3)cc(OC)c1OC,.,.,38,79
N#Cc1c(NCCO)nc(NCc2ccccc2)c2c1CCN(Cc1ccccc1)C2,.,.,137,79
O=c1[nH]cccc1-c1nc2ccccc2[nH]1,/,/,.,/
